Measured values published in ChEMBL document CHEMBL1921780, “Novel 3-nitro-1H-1,2,4-triazole-based aliphatic and aromatic amines as anti-chagasic agents” (J Med Chem, 2011).

Key:
Trypanosoma cruzi [1] = test: Antitrypanosomal activity against amastigotes of Trypanosoma cruzi Tulahuen C4 infected in rat L6 cells after 72 hrs by alamar blue assay; details: Tulahuen C4, L6, 72 h
[2] = Selectivity index, ratio of IC50 for rat L6 cells to IC50 for Trypanosoma brucei rhodesiense STIB 900; format: toxicity, cell-based; details: L6 cells versus Trypanosoma brucei rhodesiense STIB 900, read-out: Ratio IC50
How it was run: (§1)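 Selectivity index is the L6 myoblast IC50 divided by the IC50 for each parasite. L. donovani was tested as axenic amastigotes. Both IC50s came from 96-well dose-response screens fitted by linear regression of sigmoidal curves.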

[3] = test system: Trypanosoma brucei rhodesiense; test: Antitrypanosomal activity against blood stream form of Trypanosoma brucei rhodesiense STIB 900 […] after 72 hrs by alamar blue assay; format: functional, organism-based; details: STIB 900, 72 h
[4] = Selectivity index, ratio of IC50 for rat L6 cells to IC50 for Trypanosoma cruzi Tulahuen C4; format: toxicity, cell-based; details: L6 cells versus Trypanosoma cruzi Tulahuen C4, read-out: Ratio IC50
How it was run: as §1

Trypanosoma cruzi [5] = test: Ratio of benznidazole IC50 to compound IC50 for Trypanosoma cruzi Tulahuen C4 infected in rat L6 cells after 72 hrs by alamar blue assay; format: functional
[6] = Selectivity index, ratio of IC50 for rat L6 cells to IC50 for Leishmania donovani MHOM-ET-67/L82; format: toxicity, cell-based; details: L6 cells versus Leishmania donovani MHOM-ET-67/L82, read-out: Ratio IC50
How it was run: as §1

[7] = test system: Trypanosoma brucei brucei; test: Ratio of IC50 for blood-stream Trypanosoma brucei brucei expressing type 1 nitroreductase in the absence of tetracycline to IC50 for tetracycline-induced blood-stream Trypanosoma brucei brucei overexpressing type 1 nitroreductase; format: functional
How it was run: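 Each culture seeded at 1 × 10^3 per ml, given compound for 3 days at 37 °C, then Alamar blue added for 16 h. IC50 taken from cell density, and the ratio is uninduced over induced.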

Leishmania donovani = test: Antileishmanial activity against Leishmania donovani MHOM-ET-67/L82 axenic amastigotes after 72 hrs by alamar blue assay; details: MHOM-ET-67/L82, 72 h
L6 = test: Cytotoxicity against rat L6 cells after 72 hrs by alamar blue assay; format: cell-based; details: L6, 72 h
How it was run: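 Run in 96-well plates with a compound dose series. T. cruzi was tested as amastigotes inside infected L6 rat skeletal myoblasts. Uninfected L6 cells were used for cytotoxicity. IC50 was obtained by linear regression from sigmoidal dose–inhibition curves.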

[8] = test system: Trypanosoma brucei brucei; test: Antitrypanosomal activity against blood-stream Trypanosoma brucei brucei after 3 days by alamar blue assay; format: functional, organism-based; details: 72 h
How it was run: (§2)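 Bloodstream-form parasites seeded at 1 × 10^3 per ml in growth medium with a range of nitrotriazole or nifurtimox concentrations, no tetracycline. Incubated 3 days at 37 °C, then Alamar blue added for a further 16 h. IC50 taken from culture cell density.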

[9] = test system: Trypanosoma brucei brucei; test: Antitrypanosomal activity against blood-stream Trypanosoma brucei brucei expressing type 1 nitroreductase after 3 days by alamar blue assay in absence of tetracycline; format: functional, organism-based; details: 72 h
How it was run: as §2

[10] = test system: Trypanosoma brucei brucei; test: Antitrypanosomal activity against tetracycline-induced blood-stream Trypanosoma brucei brucei overexpressing type 1 nitroreductase after 3 days by alamar blue assay; format: functional, organism-based; details: 72 h
How it was run: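 Bloodstream-form parasites carrying inducible TbNTR, with expression induced by tetracycline (1 μg/mL). Seeded at 1 × 10^3 per ml with a range of nitrotriazole or nifurtimox concentrations. Incubated 3 days at 37 °C, then Alamar blue added for 16 h. IC50 taken from cell density.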

[11] = Dissociation constant, pKa of the compound; format: physicochemical
Salmonella typhimurium = test: Induction of mutagenesis in Salmonella Typhimurium by Ames test; format: toxicity, organism-based; details: salmonella enterica subsp. enterica serovar typhimurium
Trypanosoma cruzi [12] = test: Antitrypanosomal activity against amastigote form of Trypanosoma cruzi Tulahuen C4 infected in rat L6 cells after 72 hrs by alamar blue assay; details: Tulahuen C4, L6, 72 h

`Cl.O=[N+]([O-])c1nccn1CCCNc1nc(-c2ccccc2)nc2ccccc12` gave an IC50 (Trypanosoma cruzi [1]) of 1970 nM, a selectivity ratio [2] of 22 and an IC50 [3] of 3920 nM. For the same molecule, the selectivity ratio [4] was 45, the “Ratio IC50” value (Trypanosoma cruzi [5]) was 0.7 and the selectivity ratio [6] was 9. For the same molecule, the “Ratio IC50” value [7] was 8, the IC50 (Leishmania donovani) was 10100 nM and the IC50 (L6) was 87800 nM. For the same molecule, the IC50 [8] was 7470 nM, the IC50 [9] was 7580 nM and the IC50 [10] was 950 nM. The pKa [11] was 5.06.

Work on `Cl.O=[N+]([O-])c1ncn(CCCNc2ccnc3cc(Cl)ccc23)n1` yielded an IC50 (Trypanosoma cruzi [1]) of 607 nM, a selectivity ratio [2] of 463 and an IC50 [3] of 309 nM. For the same molecule, the selectivity ratio [4] was 236, the “Ratio IC50” value (Trypanosoma cruzi [5]) was 2.2 and the selectivity ratio [6] was 3. For the same molecule, the IC50 (Leishmania donovani) was 45800 nM, the IC50 (L6) was 143000 nM and the pKa [11] was 7.31. For the same molecule, the Activity (Salmonella typhimurium) was “Non-toxic”.

In the case of `Cl.O=[N+]([O-])c1ncn(CCCCNc2ccnc3cc(Cl)ccc23)n1`, the IC50 (Trypanosoma cruzi [1]) is reported as 140 nM, the selectivity ratio [2] is reported as 708 and the IC50 [3] is reported as 193 nM. For the same molecule, the selectivity ratio [4] was 976, the “Ratio IC50” value (Trypanosoma cruzi [5]) was 9.6 and the selectivity ratio [6] was 2. For the same molecule, the “Ratio IC50” value [7] was 4, the IC50 (Leishmania donovani) was 64500 nM and the IC50 (L6) was 137000 nM. The IC50 [8] was 170 nM, the IC50 [9] was 440 nM and the IC50 [10] was 100 nM. It also gave a pKa [11] of 7.31.

With `Cl.O=[N+]([O-])c1ncn(CCCNc2nc(-c3ccccc3)nc3ccccc23)n1` the IC50 (Trypanosoma cruzi [1]) was 1480 nM, the selectivity ratio [2] was 68 and the IC50 [3] was 1420 nM. For the same molecule, the selectivity ratio [4] was 66, the “Ratio IC50” value (Trypanosoma cruzi [5]) was 0.9 and the selectivity ratio [6] was 10. For the same molecule, the “Ratio IC50” value [7] was 64, the IC50 (Leishmania donovani) was 9480 nM and the IC50 (L6) was 97000 nM. It also gave an IC50 [8] of 2630 nM, an IC50 [9] of 4480 nM and an IC50 [10] of 70 nM. For the same molecule, the pKa [11] was 5.06 and the Activity (Salmonella typhimurium) was “Non-toxic”.

`Cl.O=[N+]([O-])c1ncn(CCCNCc2cc(C(F)(F)F)cc(C(F)(F)F)c2)n1` showed an IC50 (Trypanosoma cruzi [1]) of 169 nM, a selectivity ratio [2] of 18 and an IC50 [3] of 7840 nM. For the same molecule, the selectivity ratio [4] was 816, the “Ratio IC50” value (Trypanosoma cruzi [5]) was 8 and the selectivity ratio [6] was 12. The “Ratio IC50” value [7] was 14, the IC50 (Leishmania donovani) was 11100 nM and the IC50 (L6) was 138000 nM. The IC50 [8] was 7830 nM, the IC50 [9] was 11100 nM and the IC50 [10] was 760 nM. The pKa [11] was 9.44 and the Activity (Salmonella typhimurium) was “Non-toxic”.

In the case of `Cl.O=[N+]([O-])c1ncn(CCCN(Cc2ccc(C(F)(F)F)cc2)Cc2ccc(C(F)(F)F)cc2)n1`, the IC50 (Trypanosoma cruzi [1]) is reported as 145 nM, the selectivity ratio [2] is reported as 339 and the IC50 [3] is reported as 271 nM. The selectivity ratio [4] was 634, the “Ratio IC50” value (Trypanosoma cruzi [5]) was 9.3 and the selectivity ratio [6] was 264. For the same molecule, the “Ratio IC50” value [7] was 2, the IC50 (Leishmania donovani) was 348 nM and the IC50 (L6) was 91900 nM. The IC50 [8] was 210 nM, the IC50 [9] was 200 nM and the IC50 [10] was 100 nM. The pKa [11] was 8.79.

In the case of `Cl.Cl.O=[N+]([O-])c1ncn(CCCN2CCN(Cc3ccc(C(F)(F)F)cc3)CC2)n1`, the IC50 (Trypanosoma cruzi [1]) is reported as 340 nM, the selectivity ratio [2] is reported as greater than 140 and the IC50 [3] is reported as 1380 nM. The selectivity ratio [4] was greater than 562, the “Ratio IC50” value (Trypanosoma cruzi [5]) was 4 and the selectivity ratio [6] was greater than 3. It also gave an IC50 (Leishmania donovani) of 58200 nM, an IC50 (L6) greater than 191000 nM and an IC50 [8] greater than 10000 nM. It also gave a pKa [11] of 8.33.

With `Cl.Cl.O=[N+]([O-])c1ncn(CCCCN2CCN(Cc3ccc(C(F)(F)F)cc3)CC2)n1` the IC50 (Trypanosoma cruzi [1]) was 412 nM, the selectivity ratio [2] was 99 and the IC50 [3] was 1200 nM. For the same molecule, the selectivity ratio [4] was 287, the “Ratio IC50” value (Trypanosoma cruzi [5]) was 3.3 and the selectivity ratio [6] was 3. The IC50 (Leishmania donovani) was 44400 nM, the IC50 (L6) was 118000 nM and the IC50 [8] was greater than 10000 nM. It also gave a pKa [11] of 8.52.

Molecule `Cl.Cl.O=[N+]([O-])c1ncn(CCCN2CCN(c3ccc(C(F)(F)F)cc3)CC2)n1` has an IC50 (Trypanosoma cruzi [1]) of 40 nM, a selectivity ratio [2] of 10 and an IC50 [3] of 5330 nM. For the same molecule, the selectivity ratio [4] was 1320, the “Ratio IC50” value (Trypanosoma cruzi [5]) was 33.8 and the selectivity ratio [6] was 2. The “Ratio IC50” value [7] was 13, the IC50 (Leishmania donovani) was 25900 nM and the IC50 (L6) was 52800 nM. The IC50 [8] was 2300 nM, the IC50 [9] was 2630 nM and the IC50 [10] was 210 nM. For the same molecule, the pKa [11] was 7.85.

With `O=C(Cn1ccnc1[N+](=O)[O-])NCc1ccccc1` [BENZNIDAZOLE] the IC50 (Trypanosoma cruzi [12]) was 1350 nM and the “Ratio IC50” value (Trypanosoma cruzi [5]) was 1.

For `CC1CS(=O)(=O)CCN1/N=C/c1ccc([N+](=O)[O-])o1` (stereo not given) [NIFURTIMOX], the “Ratio IC50” value [7] was 13, the IC50 [9] was 1710 nM and the IC50 [10] was 130 nM.
